Assay results published in PMC10905692 (ACS Omega, 2024).
“Also recorded” adds a separate entry of the source.

Legend:
PTP1B [1] = biological target: T1, PTP1B (Homo sapiens, UniProt P18031); assay: Fluorescence quenching measurement of binding affinity; details: for n (number of binding sites) / KSV (Stern–Volmer constant): fluorescence quenching; for KSV (Stern–Volmer constant): 0–25 μM inhibitor
T1 sequence (P18031 1-435): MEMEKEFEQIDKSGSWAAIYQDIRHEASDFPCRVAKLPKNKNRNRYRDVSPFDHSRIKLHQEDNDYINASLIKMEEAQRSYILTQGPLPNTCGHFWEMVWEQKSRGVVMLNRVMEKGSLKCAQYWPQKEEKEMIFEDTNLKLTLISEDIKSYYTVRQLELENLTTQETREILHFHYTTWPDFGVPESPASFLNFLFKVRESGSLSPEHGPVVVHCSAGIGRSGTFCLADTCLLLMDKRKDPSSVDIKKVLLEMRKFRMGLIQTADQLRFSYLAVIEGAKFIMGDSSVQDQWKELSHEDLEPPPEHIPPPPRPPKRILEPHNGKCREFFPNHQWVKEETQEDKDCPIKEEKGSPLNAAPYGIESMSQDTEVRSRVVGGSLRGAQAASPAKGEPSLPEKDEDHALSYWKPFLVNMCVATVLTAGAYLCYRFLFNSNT
How it was run: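 Intrinsic fluorescence quenching of human recombinant PTP1B, at the enzyme level of the activity assays, in assay buffer. Test compound was added at 0, 1.6, 3.2, 6.2, 12.5 and 25 μM. Emission spectra were recorded over 300–400 nm with 250 nm excitation and 2 nm slits. KSV was obtained by Stern–Volmer analysis; binding constant KA and number of sites n from eqs 9–10.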

PTP1B [2] = biological target: T1, PTP1B; assay: PTP1B inhibitory assay; type: biochemical
PTP1B [3] = biological target: T1, PTP1B; assay: Enzyme kinetic assay; type: biochemical; details: for kinetic mode: Lineweaver–Burk plots; for KIS: inhibition constant for enzyme–substrate complex
How it was run: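 Human recombinant PTP1B in Tris-HCl pH 7.5 buffer (25 mM Tris, 1 mM EDTA, 2 mM 2-mercaptoethanol, 1 mM dithiothreitol); test compounds dissolved in DMSO. Steady-state rates were taken across varied inhibitor and substrate concentrations and analysed by Lineweaver–Burk and Dixon plots. KI and KIS came from secondary plots of slopes or 1/Vmax intercepts vs inhibitor concentration (eqs 2–4). Reversibility was judged from activity vs enzyme concentration at several inhibitor levels.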

PTP1B [4] = biological target: T1, PTP1B; assay: Time-dependent assays and progress curves; type: biochemical
How it was run: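 PTP1B was preincubated with test compound for 0, 5, 10, 15, 30, 45, 60 or 75 min (0.2 μM), then residual activity was read. Progress curves were recorded at actual substrate concentration across several inhibitor concentrations by absorbance at 405 nm, […] the ~10 min lag. vi, vs, kobs and Ki app were fitted with eqs 5–8. kobs was plotted against inhibitor concentration to give k3 and k4.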

[5] = Ki (inhibition constant), estimated using Dixon plots
[6] = KI, inhibition constant for free enzyme, secondary plots

| Kd (PTP1B [1]) | n (number of binding sites) (PTP1B [1]) | KSV (Stern–Volmer constant) (PTP1B [1]) | IC50 (PTP1B [2]) | Ki (PTP1B [3]; [5]) | kinetic mode (PTP1B [3]) | fold effective vs mother compound (PTP1B [2]; pyran compound 5 vs 6) | Ki (PTP1B [3]; [6]) | KIS (PTP1B [3]; secondary plots) | Ki (PTP1B [4]) | k3 (PTP1B [4]; slow-binding, progress curves) | k4 (PTP1B [4]; slow-binding, progress curves) | fold more effective (inhibition activity) (PTP1B [2]; trans 1 vs cis 2) | reversibility of the inhibitor to the enzyme (PTP1B [3]; initial velocity plots at different inhibitor concentrations) | fold better inhibition than mother skeleton (PTP1B [2]; glycosides 11 vs 6 and 13 vs 8) | Compound | time-dependent inhibition type (PTP1B [4]; preincubation 0–75 min, kobs vs inhibitor concentration linear) |
| --- | --- | --- | --- | --- | --- | --- | --- | --- | --- | --- | --- | --- | --- | --- | --- | --- |
| 370 µM | 1.16 | 0.0304 × 10^5 L·mol^–1 | 2.24 ± 0.5 µM | 1.04 µM | competitive inhibitors | – | – | – | – | – | – | – | – | – | CC1(C)C=Cc2c(cc(O)c3c2O[C@H](c2ccccc2)[C@H](O)C3=O)O1 [Compound 2, (2R,3S)-3,5-dihydroxy-8,8-dimethyl-2-phenyl-2,3-dihydro-4H,8H-pyrano[2,3-f]chromen-4-one] | – |
| 10000 µM | 0.79 | 0.0002 × 10^5 L·mol^–1 | 35.4 ± 0.7 µM | 34.7 µM | noncompetitive | – | – | – | – | – | – | – | – | – | O=C1c2c(O)cc(O)cc2O[C@H](c2ccc(O)cc2)[C@H]1O [Compound 6, dihydrokaempferol] | – |
| 1110 µM | 1.20 | 0.0132 × 10^5 L·mol^–1 | 3.07 ± 0.2 µM | 3.46 µM | noncompetitive inhibitor | 9 fold | – | – | – | – | – | – | – | – | CC1(C)C=Cc2c(cc(O)c3c2O[C@H](c2ccc(O)cc2)[C@@H](O)C3=O)O1 [Compound 5, yukovanol] | – |
| 769 µM | 1.02 | 0.0056 × 10^5 L·mol^–1 | 5.99 ± 0.5 µM | 2.9 µM | competitive | – | – | – | – | – | – | – | – | – | O=c1cc(-c2ccc(O)cc2)oc2cc(O)cc(O)c12 [Compound 8, apigenin] | – |
| 22.1 µM | 0.97 | 0.3803 × 10^5 L·mol^–1 | 0.22 ± 0.3 µM | 0.18 µM | mixed type I | – | 0.18 µM | 0.80 µM | – | – | – | – | – | 27 fold | O=c1cc(-c2ccc(O)cc2)oc2cc(O[C@@H]3O[C@H](CO)[C@@H](O)[C@H](O)[C@H]3O)cc(O)c12 [Compound 13, apigenin-7-O-β-D-glucopyranoside] | – |
| 72.5 µM | 0.93 | 0.0569 × 10^5 L·mol^–1 | 1.19 ± 0.3 µM | 0.45 µM | competitive | – | – | – | – | – | – | – | – | – | CC1(C)C=Cc2c(cc(O)c3c(=O)cc(-c4ccc(O)cc4)oc23)O1 [Compound 7, atalantoflavone] | – |

| Compound | Kd (PTP1B [1]) | n (number of binding sites) (PTP1B [1]) | KSV (Stern–Volmer constant) (PTP1B [1]) | IC50 (PTP1B [2]) | Ki (PTP1B [3]; [5]) | kinetic mode (PTP1B [3]) | fold effective vs mother compound (PTP1B [2]; pyran compound 5 vs 6) | Ki (PTP1B [3]; [6]) | KIS (PTP1B [3]; secondary plots) | Ki (PTP1B [4]) | k3 (PTP1B [4]; slow-binding, progress curves) | k4 (PTP1B [4]; slow-binding, progress curves) | fold more effective (inhibition activity) (PTP1B [2]; trans 1 vs cis 2) | reversibility of the inhibitor to the enzyme (PTP1B [3]; initial velocity plots at different inhibitor concentrations) | fold better inhibition than mother skeleton (PTP1B [2]; glycosides 11 vs 6 and 13 vs 8) | time-dependent inhibition type (PTP1B [4]; preincubation 0–75 min, kobs vs inhibitor concentration linear) |
| --- | --- | --- | --- | --- | --- | --- | --- | --- | --- | --- | --- | --- | --- | --- | --- | --- |
| O=c1cc(-c2ccc(O)cc2O)oc2cc(O)cc(O)c12 [Compound 10, norartocarpetin] | 833 µM | 1.06 | 0.0124 × 10^5 L·mol^–1 | 3.39 ± 0.2 µM | 2.71 µM | mixed-type inhibitions; also recorded: mixed type I | – | 2.68 µM | 5.23 µM | – | – | – | – | – | – | – |
| CC1(C)C=Cc2c(cc(O)c3c2O[C@H](c2ccccc2)[C@@H](O)C3=O)O1 [Compound 1, (2R,3R)-3,5-dihydroxy-8,8-dimethyl-2-phenyl-2,3-dihydro-4H,8H-pyrano[2,3-f]chromen-4-one] | 27.8 µM | 1.09 | 0.4375 × 10^5 L·mol^–1 | – | 0.07 µM | competitive mode; also recorded: competitive inhibitors | – | – | – | 0.0641 µM | 0.2262 μM^–1 min^–1 | 0.0145 min^–1 | 13 fold | typical reversibility | – | simple slow-binding inhibitor; also recorded: slow binding mode; also recorded: slow binding characteristics |
